Screens (PubChem)
Sampled rows, rich in hits. Any-hit rate of the full collection: about 2.9%.
GalR3 antag – GalR3 antagonists in HEK293 cells, primary screen, cell-based, fluorescence readout | Galanin receptor type 3 (Homo sapiens), O60755 | HEK293 GalR3-CNG cAMP membrane potential fluorescence; galR3 body fused to GalR1 C-terminus | inhibition, % at 3 µM | 360,000 tested, 0.44% active | AID 651719, 2012;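 active means inhibition above the screen-wide average plus 3 SD, cut at about 13% in these data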;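 further: forskolin and galanin both at EC90 stimulate the cells; cAMP rise reported by CNG channel membrane potential dye signal; 0% = forskolin plus galanin with DMSO and 100% = forskolin alone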
Target sequence (O60755 1-299 limits assumed): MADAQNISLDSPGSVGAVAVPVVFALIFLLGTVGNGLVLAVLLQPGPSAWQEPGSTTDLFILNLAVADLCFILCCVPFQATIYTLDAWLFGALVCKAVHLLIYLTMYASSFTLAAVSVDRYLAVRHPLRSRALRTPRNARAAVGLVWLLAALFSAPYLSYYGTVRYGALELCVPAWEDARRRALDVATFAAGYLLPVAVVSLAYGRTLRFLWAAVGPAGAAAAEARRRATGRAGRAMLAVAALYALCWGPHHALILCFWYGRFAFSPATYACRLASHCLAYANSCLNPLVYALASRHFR
MC4R ag barr – MC4R agonists recruiting beta-arrestin, primary screen, cell-based, luminescence, agonist arm of biased-ligand search; 360,000 tested, 0.98% active; U2OS MC4R beta-arrestin complementation; percent of melanotan II response, DMSO zero; Melanocortin receptor 4 (Homo sapiens), P32245; activation, % at 8.9 µM;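 active means activation above a per-plate cutoff, the mean activation of sample wells on that plate plus 3 SD, cut at about 8% in these data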
Target sequence (P32245 whole entry, looked up): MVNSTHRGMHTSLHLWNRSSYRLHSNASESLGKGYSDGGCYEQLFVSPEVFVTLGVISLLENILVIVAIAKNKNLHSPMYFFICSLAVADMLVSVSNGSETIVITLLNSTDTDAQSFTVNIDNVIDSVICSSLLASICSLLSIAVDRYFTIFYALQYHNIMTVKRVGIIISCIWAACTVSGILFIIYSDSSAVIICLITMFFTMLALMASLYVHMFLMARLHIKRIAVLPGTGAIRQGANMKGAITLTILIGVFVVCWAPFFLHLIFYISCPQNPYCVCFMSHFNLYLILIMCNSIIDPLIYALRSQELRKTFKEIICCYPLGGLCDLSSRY
TAG inh – inhibitors of triacylglycerol accumulation, primary screen, cell-based, uHTS, fluorescence, H9c2; AID 651582, 2012; H9c2 cells, Nile Red lipid (TAG) fluorescence; cells loaded with 200 µM oleic acid; 230,000 tested, 0.66% active; inhibition, % at 12.5 µM;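 active means pattern-corrected inhibition of lipid staining of at least 50% with the nuclear-stain viability signal not falling by more than 50%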;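 further: 0% = DMSO wells and 100% = triacsin C control wells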
Efflux pump mplx – inhibitors of Candida efflux pumps in yeast, primary screen, S. cerevisiae, Nile Red, multiplex; S. cerevisiae Candida pump triplex; inhibition, % at 10 µM; 330,000 tested, 0.44% active; AID 485275, 2010;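 active means plate passing quality check with inhibition over a set limit, or well fluorescence over plate mean plus 4 SD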;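 further: Nile Red retained in pooled yeast measured as flow cytometry median fluorescence; 0% = buffer negative control and 100% = Enniatin B positive control; higher means more Nile Red kept so more efflux inhibition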
Calb FLC – C. albicans growth inhibition with fluconazole, primary screen, CaCi-2 strain, Alamar Blue fluorescence | growth inhibition, % (test concentration not listed) | 300,000 tested, 0.57% active | C. albicans CaCi-2 + fluconazole, 48 h;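 active means growth inhibition above about 58% in most replicates, limit read from the data, passing the limit was not always enough; inconclusive means exactly half the replicates above a set limit; inactive means most replicates below a set limit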;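 further: all wells also contain fluconazole at 8 µg/ml as a sub-toxic cotreatment; 0% = median of DMSO wells and 100% = median of geldanamycin control wells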
MC4R antag cAMP – MC4R antagonists of cAMP signaling, primary screen, cell-based, TR-FRET, antagonist arm of biased-ligand search. MC4R-expressing cells, MTII-stimulated cAMP, LANCE TR-FRET. inhibition, % at 6.5 µM. 360,000 tested, 0.48% active. AID 540295, 2011;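 active means inhibition above its plate's cutoff, the mean of tested wells on that plate plus 3 SD, cut at about 29% in these data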;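 further: 0% = Melanotan II alone and 100% = Melanotan II plus saturating MCL0020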
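Material: human MC4R-expressing U2OS cells. Probe or stimulus: Melanotan II challenge. Dosing: 6.5 µM single dose. Times: 30-min compound, 1-h challenge, 1-h detection, room temperature. Technique: TR-FRET with Eu-cAMP and labeled anti-cAMP, 671 nm. Replication: singlicate.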
Numbers without * were called inactive; u = inconclusive; x = no result given.

SMILES | GalR3 antag | MC4R ag barr | TAG inh | Efflux pump mplx | Calb FLC | MC4R antag cAMP
CCCCCCCCN1C(=O)[C@@H](CC(=O)N2CCOCC2)C[C@@]2(C(=O)OC)C1=C[C@H](C(C)(C)C)O[C@@H]2C | -8 | x | x | x | x | x
COCCCn1c(=S)[nH]c2sc3c(c2c1=O)CCCC3 | -8 | -1 | x | 0 | -1 | 10
CC(=C\c1ccccc1)/C=C1/SC(=S)N(CCC(=O)Nc2ccccn2)C1=O | x | x | x | 0.7* | -6 | x
CCCCCCCCCCCCCCCC[N+](C)(C)CCl | 3 | 6 | 66* | x | x | 16
Cc1ccc(C(=O)CSc2cc(C)nc(SCC(=O)c3ccccc3)n2)cc1 | -3 | 0 | x | 0 | -2 | 8
COCCN1C(=O)CN(S(C)(=O)=O)CC1(C)C(=O)NCc1ccccc1 (configuration not stated) | -1 | x | x | x | x | x
COc1ccc(C(C(=O)NC2CCCC2)n2c(-c3cccs3)nc3ccccc32)cc1 (configuration not stated) | -6 | x | x | x | x | x
CCOC(=O)CSc1c(-c2cccs2)[nH]c2ccccc12 | -3 | 8.6* | x | 0 | 19 | 2
COc1ccc(C2CCc3cc4c(cc3C2=NO)OCO4)cc1OC (configuration not stated) | -2 | 1 | -5 | x | x | 0
CN(C)c1cc[n+](CC(=O)c2ccc(-c3ccccc3)cc2)cc1 | -4 | 1 | -8 | 0 | 112* | 3
Cc1cccc(-n2c(SCc3cc(=O)n4ccsc4n3)nc3ccccc32)c1 | -3 | -2 | -5 | 0 | 114* | -4
CCOc1ccc(C(=O)CN2C(=O)NC3(CCCc4ccccc43)C2=O)cc1 (configuration not stated) | -5 | -2 | 21 | x | x | 7
O=C(OCc1cc(=O)n2ccsc2n1)C1(c2ccccc2)CC1 | -4 | -2 | 11 | x | x | 2
CCc1ccc2c(c1)NC(=O)C2(C)Cc1ccccc1OC (configuration not stated) | -7 | 4 | -6 | x | x | -3
COc1ccccc1Cc1c(-c2ccccc2)nc2ccc(Cl)cn12 | 0 | x | x | x | x | x
CC(C)c1cccc(C(C)C)c1OC(=O)[C@H]1OC(C(C)(C)C)=C[C@@H]1c1ccccc1 | 8 | -1 | -41 | 0 | x | 1
Cc1ccc(C)c(C(C)NC(=S)NCc2ccc(F)cc2)c1 (configuration not stated) | -3 | 8.2* | -17 | 0 | -5 | -4
O=C(COc1ccc(Br)cc1)NNC(=S)NC(=O)c1ccccc1[N+](=O)[O-] | -3 | -3 | -3 | 0 | 28 | 0
CCc1ccc2nc(N(CCCN(C)C)C(=O)c3ccc(S(=O)(=O)N4CCc5ccccc5C4)cc3)sc2c1 | 0 | 20* | 23 | 0 | -1 | -8
CCOc1ccc(N(CC)S(=O)(=O)c2c(C)[nH]c(=O)[nH]c2=O)cc1 | -6 | -2 | x | 0 | 2 | -9
NC(N)=N/N=C/c1ccc(OCc2ccccc2Cl)cc1 | -1 | 22* | x | 0 | -4 | 2
Cc1cc2c(c(=O)o1)[C@@]1(C(=O)N(c3ccccc3)c3ccccc31)C1=C(CCCC1=O)O2 | 2 | x | x | x | x | x
Nc1cc(=O)n(Cc2ccccc2)c(N)c1C(=O)NCc1ccccc1 | -8 | x | x | x | x | x
COc1ccc(N2C(=O)c3ccc(C(=O)OC(C)C)cc3C2=O)cc1 | -3 | 1 | -3 | 0 | -2 | 4
O=C(c1ccc(Cl)c(Cl)c1)N1CCC(=O)N([C@H](COCc2cccc(C(F)(F)F)c2)Cc2ccccc2)CC1 | -7 | x | x | x | x | x
SMILES | GalR3 antag | MC4R ag barr | TAG inh | Efflux pump mplx | Calb FLC | MC4R antag cAMP
CC1(C(=O)NS(=O)(=O)C2CC2)CCCN(C(=O)COCc2ccccc2)C1 (configuration not stated) | 3 | -1 | -10 | x | x | -10
O=C(CCN1C(=O)/C(=C/c2ccccc2)SC1=S)NCCc1ccc(O)cc1 | x | 9.3* | x | 0 | -1 | 5
O=C1C=C(Nc2cccc3cccnc23)c2ccccc2C1=O | -10 | 0 | -2 | 0 | 101* | -6
Cc1ccc(-c2nc(C=Nc3ccccc3)c(O)o2)cc1 | -4 | 0 | -14 | 0 | -16 | -1
CCOc1ccc(S(=O)(=O)Nc2ccc(F)cc2)c(C)c1C | -5 | 8.8* | x | 0 | 40 | 4
O=C(Nc1ccc(N2CCOCC2)cc1)C1(S(=O)(=O)c2ccccc2)CC1 | -2 | 1 | -5 | 0 | u | -8
O=C(NC(=S)Nc1ccc2oc(=O)ccc2c1)c1ccccc1F | 4 | 8.4* | 2 | 0 | -3 | 4
CSc1ccc(C2c3[nH]c4ccccc4c3CCN2C(=O)c2ccnn2C)cc1 (configuration not stated) | -5 | 0 | 8 | 0 | 92* | 3
c1ccc(-[n+]2nc(Nc3cccc4ccccc34)sc2-c2c3ccccc3cc3ccccc23)cc1 | x | -1 | 106* | 0 | x | -3
C/C(=N\O)C(C)NC(=O)c1ccccc1 (configuration not stated) | 0 | 0 | x | 1 | -3 | 2
CC1(C)CN(c2ccccc2)N(C(=O)c2ccc(C#N)cc2)C1=O | -5 | -2 | x | 0 | 85* | 2
O=C(Nc1ccn(CCCN2CCC(N3CCOCC3)CC2)c(=O)n1)OCc1ccccc1 | -6 | -2 | 6 | x | x | -1
CCOCCCn1c(SCC(=O)NCc2ccco2)nc2c(sc3ccccc32)c1=O | -2 | 9.4* | x | 0 | 12 | 20
CNC(=S)/N=C/NOCc1ccc(Cl)cc1Cl | -6 | -1 | -11 | 0 | 93* | 1
Cc1cccc(NC(=O)c2ccccc2OCC(=O)c2ccc(F)cc2)c1 | -3 | -1 | x | 0 | -6 | 10
Cc1cc(C)cc(N(C(=O)C(F)(F)F)C(C(=O)NC2CCCCC2)c2cccs2)c1 (configuration not stated) | 1 | 1 | x | 0 | 3 | -3
COc1ccc(C(=O)Nc2ccc(S(=O)(=O)Nc3nccc(C)n3)cc2)cc1 | -10 | -2 | x | 0 | -5 | 9
COc1ccccc1OCCC(=O)OCC(=O)Nc1cc(S(=O)(=O)N2CCOCC2)ccc1Cl | -3 | 0 | -3 | 0 | 14 | 19
COc1cccc(-n2c(SCc3cc(=O)oc4cc(O)c(O)cc34)nc3ccccc3c2=O)c1 | -2 | -2 | x | 0 | 106* | -53
COc1ccc(C(C)NC(=S)NCc2ccc(F)cc2)cc1 (configuration not stated) | -5 | 1 | -21 | 0 | -16 | 2
Cc1cc(N(CCO)CCO)ccc1N=Nc1cc(F)ccc1F | -6 | -4 | 73* | 0 | 4 | 3
CCOc1ccc(Nc2oc(-c3ccc(Cl)cc3)nc2C#N)cc1 | -1 | 8.9* | 33 | 0 | 48 | -14
CC1=CN2C(c3cccc([N+](=O)[O-])c3)=NON(c3ccc(C)cn3)C2C=C1 (configuration not stated) | -4 | x | x | x | x | x
Cc1cc(Cl)c(S(=O)(=O)N2CCCCCC2)cc1OCC(=O)NC1CCCCC1 | 6 | 0 | x | 0 | -12 | 0
COc1ccc(-c2nc(-c3ccncc3)no2)cc1OC | -6 | -1 | x | 0 | 102* | 1
